Measured values gathered from unrelated publications.
CDK4 with cyclin D3: Cyclin-dependent kinase 4, with cyclin D3 (CDK4, Homo sapiens, UniProt P11802)
CDK4 with cyclin D1: Cyclin-dependent kinase 4, with cyclin D1 (CDK4, Homo sapiens, UniProt P11802)
CDK4: Cyclin-dependent kinase 4 (CDK4, Homo sapiens, UniProt P11802)

Compound	target	observed	action	technique	concentration	quantity	value
Cn1cncc1[C@@](O)(COc1ccc(C#N)cc1-c1ccc(OC(F)(F)F)cc1)c1ccc(C#N)cc1	CDK4 with cyclin D3	cell-free assay		competition with immobilised ligand	1 µM	remaining binding	92%
O=c1[nH]c2ccccc2n1C1CCN(Cc2ccc(-c3[nH]c4cc5ncnc5cc4nc3-c3ccccc3)cc2)CC1	CDK4 with cyclin D1	cell-free assay			0.5 µM	remaining signal	108%
CCOC(=O)[C@H]1Cc2c(cc([N+](=O)[O-])cc2[N+](=O)[O-])[C@H](O)[C@]12C(=O)Nc1cc(Cl)ccc12	CDK4	cell-free assay	inhibitor	TR-FRET	1 µM	inhibition	38.6%
N#CC1(c2ccccn2)CCN(Cc2cc(C(=O)O)c(=O)n3ccccc23)CC1	CDK4	cell-free assay		competition with immobilised ligand	1 µM	remaining binding	94%
CC(C)(C)c1cc(C=C(C#N)C#N)cc(Br)c1O	CDK4 with cyclin D3	enzyme activity	inhibitor		0.5 µM	remaining activity	96.5%
CCOC(=O)[C@H]1Cc2c(cc([N+](=O)[O-])cc2[N+](=O)[O-])[C@@H](O)[C@@]12C(=O)Nc1c(F)cccc12	CDK4	cell-free assay	inhibitor	TR-FRET	1 µM	inhibition	52.6%
Cc1nn(C)cc1-c1nc2c(N3CCN(Cc4ccc(Cl)cc4)CC3)c(Cl)cnc2[nH]1	CDK4 with cyclin D1	binding		competition with immobilised ligand	1 µM	remaining binding	76%
CCOC(=O)[C@H]1Cc2c(cc([N+](=O)[O-])cc2[N+](=O)[O-])[C@@H](O)[C@@]12C(=O)Nc1ccc(Br)cc12	CDK4	cell-free assay	inhibitor	TR-FRET	1 µM	inhibition	76.3%
Nc1ncc(-c2nc(N3CCOCC3)nc(N3CCOCC3)n2)c(C(F)F)n1	CDK4 with cyclin D1	binding		competition with immobilised ligand	10 µM	remaining binding	100%
